High-throughput results: PubChem BioAssay, several laboratories
Compounds with a hit are over-represented: about 3.4% of the library has one in this group of screens.
TMEM16A inh – blocks the mouse calcium-activated chloride channel TMEM16A | Q8BHY3 | HEK293 TMEM16A/YFP iodide influx fluorescence, ionomycin | normalized B-score (activity score, 25-100; higher = stronger inhibition) at 10 µM | 1.2% of 310,000 active;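 active = ratio plate-corrected score three or more library SD toward inhibition, starting fluorescence score within five deviations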;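 note: score derived from kinetic fluorescence span divided by baseline fluorescence per well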
MC4R antag cAMP – blocks human MC4R cAMP signaling | MC4R-expressing cells, MTII-stimulated cAMP, LANCE TR-FRET | P32245 | 0.48% of 360,000 active | inhibition, % at 6.5 µM;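 active = inhibition above its plate's cutoff, the mean of tested wells on that plate plus 3 SD, cut at about 29% in these data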;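 note: 0% = Melanotan II alone and 100% = Melanotan II plus saturating MCL0020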
Target sequence (P32245 whole entry, looked up): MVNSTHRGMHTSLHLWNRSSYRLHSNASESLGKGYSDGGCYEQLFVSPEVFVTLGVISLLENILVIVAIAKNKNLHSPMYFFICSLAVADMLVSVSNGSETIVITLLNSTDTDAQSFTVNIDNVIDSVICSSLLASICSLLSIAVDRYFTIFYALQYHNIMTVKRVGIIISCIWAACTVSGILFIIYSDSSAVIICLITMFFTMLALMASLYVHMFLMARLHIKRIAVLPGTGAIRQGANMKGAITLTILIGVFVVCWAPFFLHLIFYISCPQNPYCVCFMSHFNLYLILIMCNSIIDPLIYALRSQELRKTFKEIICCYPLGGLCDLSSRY
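System: U2OS cells stably expressing human melanocortin 4 receptor (MC4R). Reagent: Melanotan II challenge after compound preincubation. Doses: 6.5 µM. Times: 30-min compound, 1-h challenge, 1-h detection, room temperature. Measured by: TR-FRET with Eu-cAMP and labeled anti-cAMP, 671 nm. Replicates: singlicate.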
m5-HT2A agonist – activates the mouse 5-HT2A serotonin receptor | P35363 | CHO-K1 mHTR2A beta-arrestin complementation, luminescence; percent of 30 µM serotonin response | activation, % at 7.6 µM | 0.66% of 360,000 active;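 active = activation above a run cutoff, the mean activation of all tested compounds plus 3 SD, cut at about 14% in these data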;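 note: 0% = plate median of compound wells and 100% = 30 µM serotonin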
ANO1 activ – mouse TMEM16A channel activation, primary screen; HEK293 TMEM16A/YFP-H148Q/I152L, iodide quench fluorescence; stronger effect = lower value; B-score at 10 µM; AID 623877; Q8BHY3; 0.3% of 340,000 active;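 active = fluorescence-ratio B-score plate-corrected deviation score at least 3 library SD below zero, with starting fluorescence score within 5 deviations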;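 note: channel opened by trigger with iodide after compound preincubation; score built on the fluorescence ratio of max minus min over baseline; more negative score means more quench and so TMEM16A activation or potentiation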
MIN6 prolif – induces beta-cell replication in MIN6 cells; 0.29% of 330,000 active; proliferation, % at 10 µM; AID 2380; MIN6 cells proliferation, ATPlite luminescence, 48 h; cells starved in 0.2% serum; 100% = growth in 10% serum;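 active = compounds whose signal lies at least 3.5 SD above the mean of all wells on their plate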;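 note: 0% = DMSO-treated cells in low-serum medium and 100% = 10% serum control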
MC4R barr agon – activates human MC4R beta-arrestin recruitment. activation, % at 8.9 µM. P32245. 0.98% of 360,000 active. U2OS MC4R beta-arrestin complementation, luminescence; percent of melanotan II response, DMSO zero;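 active = activation above a per-plate cutoff, the mean activation of sample wells on that plate plus 3 SD, cut at about 8% in these data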
An asterisk follows results filed as active; i = inactive; / = no result given.

SMILES	TMEM16A inh	MC4R antag cAMP	m5-HT2A agonist	ANO1 activ	MIN6 prolif	MC4R barr agon
COc1ccc(-c2csc(Nc3ccccn3)n2)cc1OC	25*	9	-1	i	-4	1
CC(=O)c1cccc(S(=O)(=O)N2CCC(C(=O)Nc3cccc(C(=O)NC4CC4)c3)CC2)c1	/	7	1	i	0	-1
O=C(CSc1nnc(-c2ccccc2)c2ccccc12)NCC1CCCO1 (stereo unspecified)	i	-3	-5	-6.8*	3	-1
CCOC(=O)c1sc2nc(C)nc(NCc3ccc(Cl)cc3)c2c1C	i	10	2	i	-5	4
CCOC(=O)c1[nH]c(C)c(C(=O)OCC(=O)N2CCc3ccccc32)c1C	i	-6	-1	i	-1	8.5*
CCCc1ccc(C(C)NC(=S)NC2CCCCC2)cc1 (stereo unspecified)	100*	1	-4	i	-8	1
O=C(COC(=O)CN1C(=O)NC2(CCCC2)C1=O)Nc1c(Cl)cccc1C(F)(F)F	i	6	-3	i	-1	-1
Cc1cc(=O)[nH]c(SCC(=O)Nc2nnc(SCc3ccccc3)s2)n1	i	3	10	i	0	8.8*
COc1cccc(CN2CC(O)=C(c3nc(-c4ccc(Cl)cc4)cs3)C2=N)c1	i	2	10	i	-5	2
COc1ccc(NC(=O)CN2C(=O)NC(C)(C3CC3)C2=O)cc1S(=O)(=O)N1CCOCC1 (stereo unspecified)	/	7	-2	i	2	-3
COc1ccc(S(=O)(=O)N(C)CC(=O)Nc2ccc(C(N)=O)cc2)cc1OC	i	12	4	i	6	-1
Cc1ccc(C(=O)Nc2cccc(NC(=O)c3ccc(C)o3)n2)o1	i	0	-5	i	0	-1
COc1ccc(Cl)cc1N(CC(=O)Nc1ccccc1C(=O)N1CCOCC1)S(C)(=O)=O	i	7	0	i	1	-1
Cc1ccc(C(=O)NNC(=S)NC(=O)COc2ccccc2)cc1	25*	-4	-1	i	-3	-1
CC1CCCC(NC(=O)CN2CCN(S(=O)(=O)c3ccc(Br)s3)CC2)C1C (stereo unspecified)	/	-2	0	i	-3	-1
O=C(Nc1cccc(C(F)(F)F)c1)c1ccc2nc(-c3ccco3)c(-c3ccco3)nc2c1	i	-4	16*	i	-4	1
CCOC(=O)CCc1c(C)c2ccc(OCc3ccc([N+](=O)[O-])cc3)cc2oc1=O	i	11	12	i	-1	13*
COc1ccc(CCNC(=O)COC(=O)C2CC2C)cc1OC (stereo unspecified)	/	0	5	-42*	0	-1
Cc1nn(C)c(C)c1-c1c(C#N)c(N)nc2c1CCCCCC2	i	3	-7	-6.1*	-1	-2
CCCCNCCOCCSc1ccc(Cl)cc1	i	8	30*	i	-4	0
COc1ccc(-c2noc(-c3ccccc3F)n2)cc1	i	6	4	i	-2	3
Cc1c(-c2cccc(NC(=O)c3ccco3)c2)nc2ncccn12	i	-1	10	i	-3	-4
CC(C)Nc1ncnc2c1ncn2[C@H]1CN(Cc2cccnc2)C[C@@H](CO)O1	/	0	4	/	/	0
O=C(Nc1ccc2c(c1)OCO2)c1ccc2sc([C@H]3C[C@H](O)[C@@H](CO)O3)nc2c1	/	2	13	/	/	-1
CCCSc1cc(N2CCCC2)nc(-c2ccccc2)n1	i	2	7	-26*	-6	1
SMILES	TMEM16A inh	MC4R antag cAMP	m5-HT2A agonist	ANO1 activ	MIN6 prolif	MC4R barr agon
O=C(O)c1cc(NC(=O)c2ccc(Cl)c([N+](=O)[O-])c2)cc(C(=O)O)c1	i	5	-3	i	-2	-3
O=C(Nc1nc2ccccc2[nH]1)C1CC1	i	-4	-4	-5.8*	-1	-3
O=C(NC1CCCCC1)c1nc(C2CCNCC2)oc1-c1ccccc1	/	/	-2	/	/	/
Cc1ccc(-c2nnn(CC(=O)Nc3ccc(S(=O)(=O)N4CCC(C)CC4)cc3)n2)cc1	i	-4	-2	i	-4	13*
CS(=O)(=O)NCCNc1ncc(C(F)(F)F)cc1Cl	i	0	5	i	-1	3
O=C(NCc1ccco1)C1CCN(C(=O)c2cc3sccc3n2Cc2ccc(Cl)cc2)CC1	100*	-6	-2	i	-5	0
NS(=O)(=O)c1ccc(CCNCc2cc(Br)ccc2OCc2ccccc2)cc1	100*	3	0	i	0	-1
N#Cc1ccccc1OCCCN1CCC(Cc2ccccc2)CC1	i	10	-8	i	-1	-1
O=C(Cc1cccs1)NCc1ccco1	i	8	-3	i	0	0
CC(C)CNS(=O)(=O)c1ccc(CCC(=O)N2CCN(Cc3ccc4c(c3)OCO4)CC2)cc1	100*	2	10	i	-3	-2
CC1CCN(C(=O)CSc2nnc(CNC(=O)c3ccco3)o2)CC1	i	-2	5	-15*	-1	1
CCOc1ccc(NC(=O)c2cc(C3CC3)nc3c2cnn3C(C)C)cc1OC	/	4	-3	i	1	1
CC(=O)c1cccc(Oc2ncccn2)c1	i	12	3	i	4	1
CCC1(c2ccccc2)NC(=O)N(CC(=O)NC2CCCCCC2)C1=O (stereo unspecified)	/	-1	-4	i	-4	-2
Cc1ccc(NC(=O)COc2ccccc2)cc1S(=O)(=O)N1CCCCCC1	25*	-1	4	i	-2	0
COc1ccc(CN2C(=O)CN(S(C)(=O)=O)CC2(C)C(=O)Nc2ccc3c(c2)OCCO3)cc1OC (stereo unspecified)	/	/	0	/	/	/
CC(C)Oc1ccc2ccccc2c1CNC[C@H]1O[C@@H](n2ccc(N)nc2=O)[C@H](O)[C@@H]1O	/	2	-7	/	/	-1
Cc1nn(CC(=O)NC(C)C(C)C)c(C)c1S(=O)(=O)N1CCCCC1 (stereo unspecified)	/	6	-2	i	-2	4
CCCCn1c(NC(=O)c2ccc(Br)o2)c(S(=O)(=O)c2ccccc2)c2nc3ccccc3nc21	100*	6	4	i	-6	1
COc1ccc(SCC(=O)c2cc(C)c(OC(=S)N(C)C)c(C)c2)cc1	25*	10	0	i	-3	-2
CC(=O)N1CCN(c2ccc(Oc3ccc([N+](=O)[O-])c(C(F)(F)F)c3)cc2)CC1	100*	10	-1	i	-4	2
O=C(CSc1ccc(-c2ccc(F)cc2)nn1)NCc1ccco1	i	4	2	i	-2	-2
O=C(COC(=O)c1ncc(Cl)c(Cl)c1Cl)Nc1ccc(Cl)cn1	i	17	-5	i	-1	0
